# Assay results as given in ChEMBL document CHEMBL1240487, “Discovery of a potent, selective, and orally bioavailable pyridinyl-pyrimidine phthalazine aurora kinase inhibitor” (J Med Chem, 2010).
# Calls of active or inactive are those of the source. The calls are words filed in the database; no cut-off is given here.
# What was measured:
# Plasma [1] = experiment: Fraction unbound in mouse plasma at 10 uM after 6 hrs by ultrafiltration; format: ADME, cell-free
# [2] = target: Tyrosine-protein kinase BTK (Homo sapiens, UniProt Q06187); experiment: Inhibition of BTK by HTRF assay
# Chain of Tyrosine-protein kinase BTK (Q06187 whole entry): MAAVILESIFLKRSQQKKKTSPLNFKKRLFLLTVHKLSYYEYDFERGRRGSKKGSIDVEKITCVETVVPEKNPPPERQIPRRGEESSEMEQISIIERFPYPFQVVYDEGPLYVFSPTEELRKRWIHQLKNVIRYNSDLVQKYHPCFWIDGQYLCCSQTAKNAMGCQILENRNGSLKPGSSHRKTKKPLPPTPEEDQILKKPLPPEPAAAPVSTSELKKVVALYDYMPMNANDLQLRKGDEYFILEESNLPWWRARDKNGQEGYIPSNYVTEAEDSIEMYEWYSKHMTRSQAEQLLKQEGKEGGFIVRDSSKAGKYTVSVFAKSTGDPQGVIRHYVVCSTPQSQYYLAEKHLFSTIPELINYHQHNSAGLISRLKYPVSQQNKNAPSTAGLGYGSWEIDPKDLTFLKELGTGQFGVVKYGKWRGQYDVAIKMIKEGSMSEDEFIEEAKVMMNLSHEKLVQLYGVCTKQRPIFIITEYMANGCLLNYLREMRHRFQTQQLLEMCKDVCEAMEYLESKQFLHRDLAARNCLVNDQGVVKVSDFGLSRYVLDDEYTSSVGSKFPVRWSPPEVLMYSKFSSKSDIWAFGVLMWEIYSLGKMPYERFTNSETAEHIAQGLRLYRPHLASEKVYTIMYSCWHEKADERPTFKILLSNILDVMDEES
# Ephrin type-B receptor 4 = target: T1, Ephrin type-B receptor 4 (Homo sapiens, UniProt P54760); experiment: Inhibition of EphB4 by HTRF assay
# T1 sequence (P54760 whole entry): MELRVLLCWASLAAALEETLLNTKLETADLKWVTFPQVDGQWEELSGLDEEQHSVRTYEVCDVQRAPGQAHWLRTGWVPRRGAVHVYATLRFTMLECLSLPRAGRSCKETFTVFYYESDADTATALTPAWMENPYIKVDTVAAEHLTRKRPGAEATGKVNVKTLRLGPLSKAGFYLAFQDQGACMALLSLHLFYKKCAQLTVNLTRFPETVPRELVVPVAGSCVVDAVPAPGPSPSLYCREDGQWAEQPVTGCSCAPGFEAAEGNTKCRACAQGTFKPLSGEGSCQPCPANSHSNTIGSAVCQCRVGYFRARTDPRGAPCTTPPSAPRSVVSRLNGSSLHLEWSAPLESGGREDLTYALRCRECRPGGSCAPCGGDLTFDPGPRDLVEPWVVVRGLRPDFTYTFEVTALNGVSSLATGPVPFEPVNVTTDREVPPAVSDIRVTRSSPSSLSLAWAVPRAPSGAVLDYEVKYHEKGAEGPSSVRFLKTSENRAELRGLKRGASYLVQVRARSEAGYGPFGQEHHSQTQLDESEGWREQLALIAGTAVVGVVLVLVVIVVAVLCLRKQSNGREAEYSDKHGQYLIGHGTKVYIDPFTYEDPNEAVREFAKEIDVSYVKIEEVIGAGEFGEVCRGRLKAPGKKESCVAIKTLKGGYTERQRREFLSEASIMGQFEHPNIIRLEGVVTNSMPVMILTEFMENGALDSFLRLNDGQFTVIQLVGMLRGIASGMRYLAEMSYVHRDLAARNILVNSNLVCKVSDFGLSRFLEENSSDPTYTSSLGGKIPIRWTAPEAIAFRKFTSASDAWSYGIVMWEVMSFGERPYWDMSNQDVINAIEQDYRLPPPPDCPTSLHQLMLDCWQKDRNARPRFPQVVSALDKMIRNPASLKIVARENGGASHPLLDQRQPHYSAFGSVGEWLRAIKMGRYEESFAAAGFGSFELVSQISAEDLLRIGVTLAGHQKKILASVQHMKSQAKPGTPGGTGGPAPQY
# How it was run: (§1)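 Enzyme inhibition was run with ATP at its Km for each kinase. Values are averages of at least two determinations.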
# [3] = target: Serine/threonine-protein kinase PLK1 (Homo sapiens, UniProt P53350); experiment: Inhibition of PLK1 by HTRF assay; how it was run: as §1
# Chain of Serine/threonine-protein kinase PLK1 (P53350 whole entry): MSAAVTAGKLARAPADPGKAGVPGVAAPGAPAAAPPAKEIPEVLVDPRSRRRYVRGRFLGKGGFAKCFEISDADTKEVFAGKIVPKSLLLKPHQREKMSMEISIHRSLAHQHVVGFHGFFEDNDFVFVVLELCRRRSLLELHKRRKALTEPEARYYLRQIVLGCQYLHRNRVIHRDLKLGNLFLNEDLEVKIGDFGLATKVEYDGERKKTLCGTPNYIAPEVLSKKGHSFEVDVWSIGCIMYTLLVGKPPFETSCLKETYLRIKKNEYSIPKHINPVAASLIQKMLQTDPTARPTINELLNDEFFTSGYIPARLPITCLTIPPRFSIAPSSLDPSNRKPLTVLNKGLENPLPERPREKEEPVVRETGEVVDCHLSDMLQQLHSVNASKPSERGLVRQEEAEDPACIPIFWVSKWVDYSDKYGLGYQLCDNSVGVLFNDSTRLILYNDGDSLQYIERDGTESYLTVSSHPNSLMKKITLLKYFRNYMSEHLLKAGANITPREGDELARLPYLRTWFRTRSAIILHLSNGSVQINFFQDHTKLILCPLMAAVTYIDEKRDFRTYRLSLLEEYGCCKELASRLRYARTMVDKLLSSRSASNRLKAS
# HeLa = experiment: Induction of morphological changes in human HeLa cells at […] after 48 hrs using DAPI staining by microscopic analysis
# [4] = target: T2, Tyrosine-protein kinase ZAP-70 (Homo sapiens, UniProt P43403); experiment: Inhibition of Zap70 by HTRF assay; how it was run: as §1
# T2 sequence (P43403 whole entry): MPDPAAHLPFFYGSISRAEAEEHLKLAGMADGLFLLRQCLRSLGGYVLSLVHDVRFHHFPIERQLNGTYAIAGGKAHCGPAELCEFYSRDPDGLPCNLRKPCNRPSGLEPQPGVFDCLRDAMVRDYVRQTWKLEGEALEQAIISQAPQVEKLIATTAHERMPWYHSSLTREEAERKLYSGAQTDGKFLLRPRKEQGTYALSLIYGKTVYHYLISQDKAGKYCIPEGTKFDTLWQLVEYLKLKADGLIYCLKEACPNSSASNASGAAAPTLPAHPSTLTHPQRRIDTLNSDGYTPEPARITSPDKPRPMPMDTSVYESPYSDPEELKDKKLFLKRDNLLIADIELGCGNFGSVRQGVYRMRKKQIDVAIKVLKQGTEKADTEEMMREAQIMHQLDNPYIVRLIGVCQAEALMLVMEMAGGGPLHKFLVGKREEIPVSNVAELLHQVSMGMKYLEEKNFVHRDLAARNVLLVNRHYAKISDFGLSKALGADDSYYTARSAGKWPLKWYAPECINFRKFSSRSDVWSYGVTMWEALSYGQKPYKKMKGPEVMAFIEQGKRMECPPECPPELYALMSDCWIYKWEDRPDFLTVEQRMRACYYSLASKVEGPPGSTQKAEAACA
# [5] = Aqueous equilibrium solubility of the compound in 0.01N HCL; format: physicochemical
# [6] = Protein binding in mouse plasma at 10 uM by ultrafiltration; format: ADME, cell-free; conditions: read-out: PPB
# [7] = target: RAC-beta serine/threonine-protein kinase (Homo sapiens, UniProt P31751); experiment: Inhibition of PKBbeta by HTRF assay; how it was run: as §1
# Chain of RAC-beta serine/threonine-protein kinase (P31751 whole entry): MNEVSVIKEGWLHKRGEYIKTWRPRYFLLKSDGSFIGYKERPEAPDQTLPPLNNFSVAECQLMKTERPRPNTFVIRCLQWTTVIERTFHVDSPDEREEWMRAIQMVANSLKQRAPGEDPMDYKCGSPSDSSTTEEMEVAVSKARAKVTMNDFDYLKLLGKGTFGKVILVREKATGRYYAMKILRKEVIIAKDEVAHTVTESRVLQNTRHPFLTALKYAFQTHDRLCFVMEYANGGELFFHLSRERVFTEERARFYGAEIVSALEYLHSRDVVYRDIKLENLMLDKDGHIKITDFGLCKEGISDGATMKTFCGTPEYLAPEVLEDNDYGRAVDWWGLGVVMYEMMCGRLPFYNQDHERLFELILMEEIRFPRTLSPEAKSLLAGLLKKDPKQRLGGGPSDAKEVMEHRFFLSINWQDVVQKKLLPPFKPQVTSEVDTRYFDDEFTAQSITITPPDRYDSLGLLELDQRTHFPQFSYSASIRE
# [8] = target: Aurora kinase A (Homo sapiens) (UniProt O14965); experiment: Inhibition of aurora A autophosphorylation in human HeLa cells at 0.313 uM after 3 hrs by Western blotting
# Chain of Aurora kinase A (Homo sapiens) (O14965 whole entry): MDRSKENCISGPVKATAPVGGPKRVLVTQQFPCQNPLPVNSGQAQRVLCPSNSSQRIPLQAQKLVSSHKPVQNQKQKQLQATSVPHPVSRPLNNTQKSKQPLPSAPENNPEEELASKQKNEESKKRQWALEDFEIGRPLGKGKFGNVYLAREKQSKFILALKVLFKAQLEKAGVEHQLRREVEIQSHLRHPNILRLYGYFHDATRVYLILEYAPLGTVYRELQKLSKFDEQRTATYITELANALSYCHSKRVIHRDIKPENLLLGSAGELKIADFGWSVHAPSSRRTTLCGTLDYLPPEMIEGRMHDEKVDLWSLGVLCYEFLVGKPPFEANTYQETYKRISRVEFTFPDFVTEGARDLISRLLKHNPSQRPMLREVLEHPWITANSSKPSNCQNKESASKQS
# Plasma [9] = experiment: Fraction unbound in mouse plasma at 10 uM after 24 hrs by ultrafiltration; format: ADME, cell-free
# [10] = target: Tyrosine-protein kinase ABL1 (Homo sapiens, UniProt P00519); experiment: Inhibition of Abl by HTRF assay; how it was run: as §1
# Angiopoietin-1 receptor = Angiopoietin-1 receptor (Homo sapiens, UniProt Q02763); experiment: Inhibition of Tie-2 by HTRF assay; how it was run: as §1
# [11] = target: Macrophage colony-stimulating factor 1 receptor (Homo sapiens, UniProt P07333); experiment: Inhibition of c-Fms by HTRF assay; how it was run: as §1
# [12] = target: Mast/stem cell growth factor receptor Kit (Homo sapiens, UniProt P10721); experiment: Inhibition of c-Kit by HTRF assay; how it was run: as §1
# Chain of Mast/stem cell growth factor receptor Kit (P10721 whole entry): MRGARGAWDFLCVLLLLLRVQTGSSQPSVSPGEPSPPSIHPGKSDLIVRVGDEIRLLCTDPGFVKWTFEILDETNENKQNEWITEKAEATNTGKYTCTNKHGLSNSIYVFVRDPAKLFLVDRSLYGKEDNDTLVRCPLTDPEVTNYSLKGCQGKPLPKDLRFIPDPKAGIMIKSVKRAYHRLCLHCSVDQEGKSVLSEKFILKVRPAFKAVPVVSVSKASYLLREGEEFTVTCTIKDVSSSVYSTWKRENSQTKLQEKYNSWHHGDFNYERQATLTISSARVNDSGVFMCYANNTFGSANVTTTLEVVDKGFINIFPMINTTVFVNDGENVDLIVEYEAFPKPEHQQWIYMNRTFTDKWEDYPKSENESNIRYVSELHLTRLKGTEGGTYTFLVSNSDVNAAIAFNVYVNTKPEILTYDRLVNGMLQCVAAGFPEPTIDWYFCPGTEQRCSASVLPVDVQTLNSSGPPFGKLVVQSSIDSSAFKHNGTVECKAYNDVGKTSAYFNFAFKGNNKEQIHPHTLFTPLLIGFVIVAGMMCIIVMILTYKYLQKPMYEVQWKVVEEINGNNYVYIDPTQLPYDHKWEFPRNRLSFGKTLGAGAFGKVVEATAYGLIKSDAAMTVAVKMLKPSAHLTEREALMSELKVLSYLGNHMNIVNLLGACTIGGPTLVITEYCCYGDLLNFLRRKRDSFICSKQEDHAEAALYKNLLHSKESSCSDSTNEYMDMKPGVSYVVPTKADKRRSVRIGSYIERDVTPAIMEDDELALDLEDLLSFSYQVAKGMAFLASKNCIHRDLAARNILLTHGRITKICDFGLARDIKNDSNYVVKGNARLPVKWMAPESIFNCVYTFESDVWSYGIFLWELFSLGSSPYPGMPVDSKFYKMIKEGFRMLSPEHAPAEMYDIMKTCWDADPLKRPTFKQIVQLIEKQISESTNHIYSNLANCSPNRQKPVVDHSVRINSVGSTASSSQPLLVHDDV
# [13] = target: Vascular endothelial growth factor receptor 2 (Homo sapiens, UniProt P35968); experiment: Inhibition of KDR by HTRF assay; how it was run: as §1
# Chain of Vascular endothelial growth factor receptor 2 (P35968 whole entry): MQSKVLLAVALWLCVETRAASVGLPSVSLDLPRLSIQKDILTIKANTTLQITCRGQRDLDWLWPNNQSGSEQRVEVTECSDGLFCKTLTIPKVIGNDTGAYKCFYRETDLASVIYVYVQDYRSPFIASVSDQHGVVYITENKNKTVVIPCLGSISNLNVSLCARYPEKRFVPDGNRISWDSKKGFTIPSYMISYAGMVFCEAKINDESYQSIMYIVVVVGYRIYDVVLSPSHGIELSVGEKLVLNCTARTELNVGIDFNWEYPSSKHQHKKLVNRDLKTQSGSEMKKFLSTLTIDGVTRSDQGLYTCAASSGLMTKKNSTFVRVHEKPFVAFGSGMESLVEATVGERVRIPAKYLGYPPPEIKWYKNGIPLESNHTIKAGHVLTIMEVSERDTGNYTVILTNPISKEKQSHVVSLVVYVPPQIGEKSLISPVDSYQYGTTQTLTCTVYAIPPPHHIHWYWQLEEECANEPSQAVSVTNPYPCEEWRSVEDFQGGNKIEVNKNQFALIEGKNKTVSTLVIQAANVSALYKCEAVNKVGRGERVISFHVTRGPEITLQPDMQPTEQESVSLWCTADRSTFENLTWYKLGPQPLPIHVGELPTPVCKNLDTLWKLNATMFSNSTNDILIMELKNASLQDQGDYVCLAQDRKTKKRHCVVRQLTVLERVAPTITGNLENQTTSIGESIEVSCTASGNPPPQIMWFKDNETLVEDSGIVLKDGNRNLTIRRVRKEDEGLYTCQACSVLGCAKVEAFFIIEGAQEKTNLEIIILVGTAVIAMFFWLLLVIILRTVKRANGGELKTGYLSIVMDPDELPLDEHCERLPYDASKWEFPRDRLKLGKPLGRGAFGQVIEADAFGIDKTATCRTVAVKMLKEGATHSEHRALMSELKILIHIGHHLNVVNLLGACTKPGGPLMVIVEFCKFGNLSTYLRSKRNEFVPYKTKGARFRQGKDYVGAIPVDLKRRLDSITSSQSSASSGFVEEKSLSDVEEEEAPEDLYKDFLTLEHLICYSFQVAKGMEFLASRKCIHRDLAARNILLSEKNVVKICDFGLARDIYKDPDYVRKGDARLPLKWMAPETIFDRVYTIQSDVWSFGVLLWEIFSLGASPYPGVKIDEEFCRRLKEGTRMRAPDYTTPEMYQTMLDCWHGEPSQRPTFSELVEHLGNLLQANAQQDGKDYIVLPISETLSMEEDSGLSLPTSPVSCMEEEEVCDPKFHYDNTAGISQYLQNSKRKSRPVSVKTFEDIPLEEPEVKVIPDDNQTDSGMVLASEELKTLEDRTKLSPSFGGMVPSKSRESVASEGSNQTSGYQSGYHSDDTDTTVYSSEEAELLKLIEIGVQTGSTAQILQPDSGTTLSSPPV
# [14] = target: Cyclin-dependent kinase 2 (Homo sapiens, UniProt P24941); experiment: Inhibition of CDK2 by HTRF assay; how it was run: as §1
# [15] = target: Hepatocyte growth factor receptor (Homo sapiens, UniProt P08581); experiment: Inhibition of c-Met by HTRF assay; how it was run: as §1
# [16] = Volume of distribution at steady state in Sprague-Dawley rat at 0.5 mg/kg, iv and 2 mg/kg, po; format: ADME, organism-based; conditions: in vivo, read-out: Vdss
# [17] = target: Tyrosine-protein kinase ABL1 (Homo sapiens, UniProt P00519, T315I); experiment: Inhibition of Abl T315I mutant by HTRF assay; how it was run: as §1
# [18] = target: Cyclin-dependent kinase 1 (Homo sapiens, UniProt P06493); experiment: Inhibition of CDK1 by HTRF assay; how it was run: as §1
# Chain of Cyclin-dependent kinase 1 (P06493 whole entry): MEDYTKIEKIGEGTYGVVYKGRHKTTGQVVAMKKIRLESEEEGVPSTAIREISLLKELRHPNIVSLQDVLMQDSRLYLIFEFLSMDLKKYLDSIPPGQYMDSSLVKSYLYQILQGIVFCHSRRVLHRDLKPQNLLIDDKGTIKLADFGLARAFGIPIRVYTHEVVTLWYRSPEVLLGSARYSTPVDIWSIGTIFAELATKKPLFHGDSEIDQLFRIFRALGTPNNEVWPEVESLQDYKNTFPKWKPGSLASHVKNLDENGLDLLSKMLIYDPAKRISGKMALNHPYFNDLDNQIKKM
# [19] = Clearance in Sprague-Dawley rat at 0.5 mg/kg, iv and 2 mg/kg, po; format: ADME, organism-based; conditions: in vivo
compound,measurement,setting,value
CNc1nccc(-c2cccnc2Oc2ccc(Nc3nnc(-c4ccc(F)cc4)c4ccccc34)cc2)n1,unbound concentration,Plasma [1],< 20 ng/mL
same,IC50,[2],> 25000 nM
same,IC50,Ephrin type-B receptor 4,> 25000 nM
same,IC50,[3],> 25000 nM
same,Activity,HeLa,Active
same,IC50,[4],> 25000 nM
same,solubility thermodynamic,[5],> 200 µg/mL
same,fraction unbound at 10 µM,[6],< 0.001
same,IC50,[7],> 25000 nM
same,Activity,[8],Active
same,unbound concentration,Plasma [9],< 2.5 ng/mL
CNc1nccc(-c2cccnc2Oc2ccc(NC(=O)c3cccc(C(F)(F)F)c3)cc2C)n1,IC50,[10],503 nM
same,IC50,Ephrin type-B receptor 4,> 8000 nM
same,IC50,Angiopoietin-1 receptor,630 nM
same,IC50,[3],> 8000 nM
same,IC50,[11],1580 nM
same,IC50,[12],1350 nM
same,IC50,[13],3270 nM
same,IC50,[4],> 8000 nM
CNc1nccc(-c2cccnc2Oc2ccc(NC(=O)c3ccccc3Nc3ccccc3)cc2)n1,IC50,[14],> 1000 nM
same,IC50,[15],> 1000 nM
same,Vd,[16],4.8 L/kg
same,IC50,[2],> 1000 nM
same,IC50,Ephrin type-B receptor 4,> 1000 nM
same,IC50,[17],> 1000 nM
same,IC50,[3],> 1000 nM
same,IC50,[18],> 1000 nM
same,IC50,[4],> 1000 nM
same,clearance,[19],60 mL/min/kg
same,solubility thermodynamic,[5],5 µg/mL
